Experimental data as given in ChEMBL document CHEMBL1154129, “Cytotoxic polyketides from a marine-derived fungus Aspergillus glaucus” (J Nat Prod, 2008).
The source made the active and inactive calls. No cut-off for these calls is given here.

Columns and labels:
Format in all cases: functional, cell-based
[1] = tested on: HL-60; experiment: Cytotoxicity against human HL60 cells at 100 uM after 72 hrs by MTT assay
[2] = tested on: A549; experiment: Cytotoxicity against human A549 cells at 100 uM after 24 hrs by SRB assay
[3] = tested on: A549; experiment: Cytotoxicity against human A549 cells after 24 hrs by SRB assay; details: A549, 24 h
Procedure, shortened: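 A-549 cells plated at 2 × 10^5 cells/mL, then compounds added in MeOH (2 µL per well) at several concentrations for 24 h. Cells fixed with 12% trichloroacetic acid, stained with 0.4% SRB, absorbance read at 515 nm. IC50 taken from the linear portion of log dose–response curves.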

[4] = tested on: HL-60; experiment: Cytotoxicity against human HL60 cells after 72 hrs by MTT assay; details: HL-60, 72 h
Procedure, shortened: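 HL60 grown in RPMI-1640 with 10% FBS at 37 °C, 5% CO2. Seeded at 5 × 10^4 cells/mL, allowed 24 h, then given compounds in MeOH (2 µL per well) at several concentrations for 72 h. MTT (5 mg/mL stock) added for 4 h, formazan dissolved in DMSO, absorbance read at 540 nm. IC50 taken from the linear portion of log dose–response curves.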

## COc1cc(O[C@H]2O[C@H](CO)[C@@H](O)[C@H]2O)cc2cc(C)cc(O)c12
[1]
  Activity: inactive
[2]
  Activity: inactive

## COc1cc(O)cc2cc3c(c(O)c12)C(=O)C[C@@H](C)[C@@H]3O
[1]
  Activity: inactive
[2]
  Activity: inactive

## COc1cc(O)cc2c1C(=O)c1c(O)cc(C)c3oc(=O)c(C(=O)c4c(C)cc(O)cc4O)c-2c13 [ASPERGIOLIDE B]
[3]
  IC50: 0.24 µM
[4]
  IC50: 0.51 µM

## COc1cc(O)c2c(c1)[C@@H]([C@H]1c3cc(C)cc(O)c3C(=O)c3c(O)cc(O)cc31)c1cc(C)cc(O)c1C2=O (relative stereo)
[3]
  IC50: 9.2 µM
[4]
  IC50: 7.8 µM

## COc1cc(O)c2c(c1)[C@H]([C@H]1c3cc(C)cc(O)c3C(=O)c3c(O)cc(O)cc31)c1cc(C)cc(O)c1C2=O (relative stereo)
[3]
  IC50: 14.2 µM
[4]
  IC50: 44 µM

## COc1cc(O[C@H]2O[C@H](CO)[C@@H](O)[C@H]2O)cc2cccc(O)c12
[1]
  Activity: inactive
[2]
  Activity: inactive

## COc1cc(O)cc2c1C(=O)c1c(cc(C)c(C(=O)OC[C@H](O)CO)c1O)C2=O
[1]
  Activity: inactive
[2]
  Activity: inactive

## COc1cc(O[C@H]2O[C@H](CO)[C@@H](O)[C@H]2O)cc2cc(C)c(C(C)=O)c(O)c12
[1]
  Activity: inactive
[2]
  Activity: inactive
